Laboratory results reported in ChEMBL document CHEMBL4138133, “2,3-Dihydro-3β-methoxy Withaferin-A Protects Normal Cells against Stress: Molecular Evidence of Its Potent Cytoprotective Activity” (J Nat Prod, 2017).
Active and inactive are the calls of the source. No cut-off for these calls is given here.

Assays:
TIG-3 [1] = assay: Induction of oxidative stress in human TIG3 cells assessed as increase in p53 expression level at 0.6 uM by immunoblot analysis; assay type: cell-based; conditions: tig-3, 0.6 µM
How it was run: (§1)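 TIG-3 cells treated with compound, lysed in NP40 buffer (centrifuged 20 min, 4 °C); 10−20 μg protein immunoblotted for indicated proteins; band quantitation from three independent experiments, Student's t or Mann−Whitney test.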

TIG-3 [2] = assay: Effect on p21 WAF1 expression level in human TIG3 cells at 0.3 to 3 uM by immunoblot analysis; assay type: ADME, cell-based; conditions: tig-3, 3 µM; how it was run: as §1
TIG-3 [3] = assay: Effect on p53 expression level in human TIG3 cells at 0.3 to 3 uM by immunoblot analysis; assay type: cell-based; conditions: tig-3, 3 µM; how it was run: as §1
[4] = target: Mitogen-activated protein kinase 1 (Homo sapiens) (UniProt P28482); assay: Induction of ERK2 phosphorylation at Tyr204 residues in H2O2 treated human TIG3 cells pretreated with H2O2 for 2 hrs followed by compound addition by immuno fluorescence staining based analysis
How it was run: (§2)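 TIG-3 fibroblasts (DMEM, 10% FBS, 37 °C) stressed with H2O2 (500 μM, 2 h) or UV (50 mJ/cm2), then recovered in compound-supplemented medium. Cells fixed in chilled absolute methanol and immunostained for the marker. Images taken by fluorescence microscopy and staining intensity quantified. Triplicate experiments.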

TIG-3 [5] = assay: Cytoprotective activity against UV irradiation-induced stress in human TIG3 cells assessed as decrease in CARF level irradiated with 50 mJ/cm2 of UV radiations followed by compound addition by immuno fluorescence staining based assay; assay type: functional, cell-based
Homo sapiens = species on record: Homo sapiens; assay: Induction of AKT/p38/p44 MAPK-mediated survivin expression level in H2O2 treated human TIG3 cells at 0.6 uM pretreated with H2O2 for 2 hrs followed by compound addition by immunoblot analysis
How it was run: (§3)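 TIG-3 cells stressed with H2O2 (500 μM, 2 h), then recovered in medium containing 0.3 or 0.6 μM compound. Lysed in NP40 buffer; 10−20 μg protein immunoblotted for pAkt Ser473, p-p38 Thr180/Tyr182, p-p44/42 Thr202/Tyr204, β-catenin, survivin, Bcl-2 or full-length PARP-1. Triplicate experiments.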

TIG-3 [6] = assay: Cytoprotective activity against human TIG3 cells assessed as increase in cell viability at 1.5 to 3 uM pretreated with Wi-A at 0.3 uM for 24 hrs followed by compound addition measured after 48 hrs; assay type: functional, cell-based
How it was run: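 TIG-3 cells pretreated with 0.3 μM Wi-A for 24 h, then incubated with 1.5 or 3 μM compound for 48 h before viability was read. Triplicate, mean ± SEM.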

[7] = target: Kelch-like ECH-associated protein 1 (Homo sapiens, UniProt Q14145); assay: Activation of keap1 in human TIG3 cells assessed as Nrf2 nuclear accumulation at 0.6 uM by immuno staining analysis; assay type: cell-based
How it was run: (§4)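 Methanol-fixed (chilled absolute methanol) TIG-3 fibroblasts treated with Wi-A or 3βmWi-A; immunofluorescence staining with antibodies, imaged by epifluorescence microscopy; signal quantitated from three independent experiments.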

[8] = target: RAC-alpha serine/threonine-protein kinase (Homo sapiens) (UniProt P31749); assay: Induction of Akt phosphorylation at Ser473 residues in H2O2 treated human TIG3 cells at 0.6 uM pretreated with H2O2 for 2 hrs followed by compound addition by immunoblot analysis; how it was run: as §3
TIG-3 [9] = assay: Cytoprotective activity against cisplatin-induced stress in human TIG3 cells assessed as increase in cell survival pretreated with cisplatin for 24 hrs followed by compound addition measured after 2 days by crystal violet staining based assay; assay type: functional
[10] = target: MAP kinase p38 (Homo sapiens) (UniProt O15264+Q15759+Q16539+P53778); assay: Induction of p38 MAPK phosphorylation at Thr180/Tyr182 residues in H2O2 treated human TIG3 cells at 0.6 uM pretreated with H2O2 for 2 hrs followed by compound addition by immunoblot analysis; how it was run: as §3
TIG-3 [11] = assay: Induction of oxidative stress in human TIG3 cells assessed as increase in GADD45alpha mRNA levels by RT-PCR analysis; assay type: cell-based
How it was run: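 Total RNA from treated TIG-3 cells; cDNA from 2 μg RNA; PCR 95 °C 10 min, 30 cycles (95 °C 45 s, 58 °C 1 min, 72 °C 45 s), 72 °C 10 min; products on 0.8% agarose, band densitometry; three independent experiments.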

TIG-3 [12] = assay: Cytotoxicity against human TIG3 cells assessed as decrease in ROS generation at 1.5 to 3 uM after 48 hrs; assay type: cell-based; conditions: tig-3, 48 h
[13] = target: RAC-alpha serine/threonine-protein kinase (Homo sapiens) (UniProt P31749); assay: Induction of AKT-mediated beta-catenin expression level in H2O2 treated human TIG3 cells at 0.6 uM pretreated with H2O2 for 2 hrs followed by compound addition by immunoblot analysis; how it was run: as §3
TIG-3 [14] = assay: Induction of oxidative stress in human TIG3 cells assessed as increase in CARF expression level at 0.6 uM by immunoblot analysis; assay type: cell-based; conditions: tig-3, 0.6 µM; how it was run: as §1
TIG-3 [15] = assay: Effect on mortalin expression level in human TIG3 cells at 0.3 to 3 uM by immuno fluorescence analysis; assay type: ADME, cell-based; conditions: tig-3, 3 µM; how it was run: as §4
TIG-3 [16] = assay: Cytoprotective activity against H2O2-induced oxidative stress in human TIG3 cells assessed as increase in full length PARP level at 0.6 uM pretreated with H2O2 for 2 hrs followed by compound addition by immunoblot analysis; assay type: functional, cell-based; how it was run: as §3
TIG-3 [17] = assay: Cytoprotective activity against etoposide-induced stress in human TIG3 cells assessed as increase in cell survival pretreated with etoposide for 24 hrs followed by compound addition measured after 2 days by crystal violet staining based assay; assay type: functional
TIG-3 [18] = assay: Cytotoxicity against human TIG3 cells assessed as cell death at 0.6 uM; assay type: cell-based; conditions: tig-3, 0.6 µM
How it was run: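 Phase-contrast microscopy of morphology of control and treated normal human TIG-3 fibroblasts.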

TIG-3 [19] = assay: Cytoprotective activity against H2O2-induced oxidative stress in human TIG3 cells assessed as decrease in protein disulfide isomerase expression level at 0.6 uM pretreated with H2O2 for 2 hrs followed by compound addition by immuno fluorescence staining based analysis; assay type: functional, cell-based; how it was run: as §2

RAC-alpha serine/threonine-protein kinase (Homo sapiens), sequence (P31749 whole entry): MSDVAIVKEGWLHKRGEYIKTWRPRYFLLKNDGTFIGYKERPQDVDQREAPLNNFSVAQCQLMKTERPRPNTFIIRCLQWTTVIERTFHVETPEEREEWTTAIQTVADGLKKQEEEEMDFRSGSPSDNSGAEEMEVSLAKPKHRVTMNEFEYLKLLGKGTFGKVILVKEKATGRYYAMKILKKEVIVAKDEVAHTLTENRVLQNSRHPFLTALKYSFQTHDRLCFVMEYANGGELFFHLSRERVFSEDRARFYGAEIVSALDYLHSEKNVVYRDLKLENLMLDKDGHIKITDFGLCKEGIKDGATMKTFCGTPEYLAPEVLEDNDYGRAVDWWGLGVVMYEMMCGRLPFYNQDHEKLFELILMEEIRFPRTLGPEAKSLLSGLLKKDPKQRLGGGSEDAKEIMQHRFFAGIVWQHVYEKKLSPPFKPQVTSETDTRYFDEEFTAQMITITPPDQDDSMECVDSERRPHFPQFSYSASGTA
Kelch-like ECH-associated protein 1, sequence (Q14145 whole entry): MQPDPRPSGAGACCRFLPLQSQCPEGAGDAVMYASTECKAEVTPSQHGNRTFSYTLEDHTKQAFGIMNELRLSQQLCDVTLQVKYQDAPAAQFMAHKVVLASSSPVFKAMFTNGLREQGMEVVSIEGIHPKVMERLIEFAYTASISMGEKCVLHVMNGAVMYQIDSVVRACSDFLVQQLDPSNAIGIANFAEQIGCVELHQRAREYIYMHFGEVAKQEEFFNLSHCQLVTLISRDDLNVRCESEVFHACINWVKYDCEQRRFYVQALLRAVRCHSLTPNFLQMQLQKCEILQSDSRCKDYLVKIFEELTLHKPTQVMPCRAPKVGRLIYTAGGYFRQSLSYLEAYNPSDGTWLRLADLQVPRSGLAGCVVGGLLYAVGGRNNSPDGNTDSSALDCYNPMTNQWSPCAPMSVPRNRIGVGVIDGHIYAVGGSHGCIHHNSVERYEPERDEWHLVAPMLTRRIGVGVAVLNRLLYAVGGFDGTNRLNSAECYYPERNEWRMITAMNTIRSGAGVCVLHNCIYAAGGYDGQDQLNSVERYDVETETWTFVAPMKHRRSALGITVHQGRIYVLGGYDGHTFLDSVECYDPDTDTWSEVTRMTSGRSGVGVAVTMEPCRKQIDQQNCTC
Mitogen-activated protein kinase 1 (Homo sapiens), sequence (P28482 whole entry): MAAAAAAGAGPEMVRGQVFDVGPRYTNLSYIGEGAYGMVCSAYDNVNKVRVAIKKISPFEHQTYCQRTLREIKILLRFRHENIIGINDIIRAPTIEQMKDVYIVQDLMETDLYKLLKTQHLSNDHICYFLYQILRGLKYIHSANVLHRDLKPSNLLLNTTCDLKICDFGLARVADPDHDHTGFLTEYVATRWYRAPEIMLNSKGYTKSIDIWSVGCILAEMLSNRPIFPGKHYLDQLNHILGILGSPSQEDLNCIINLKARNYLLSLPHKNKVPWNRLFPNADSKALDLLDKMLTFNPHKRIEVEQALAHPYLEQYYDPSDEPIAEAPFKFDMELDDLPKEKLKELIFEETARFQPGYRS

Question: Which Activity (TIG-3 [1]) does the source give for `CO[C@H]1CC(=O)[C@]2(C)[C@H]3CC[C@]4(C)[C@@H]([C@H](C)[C@H]5CC(C)=C(CO)C(=O)O5)CC[C@H]4[C@@H]3C[C@H]3O[C@]32[C@H]1O` here?
Answer: The Activity was “Non-Toxic”.

Question: What about the Activity (TIG-3 [2]) of the same compound?
Answer: Its Activity is “Non-Toxic”.

Question: What about the Activity (TIG-3 [3]) of the same compound?
Answer: Its Activity is “Non-Toxic”.

Question: What about the Activity [4] of the same compound?
Answer: Its Activity is “Active”.

Question: And the Activity (TIG-3 [5])?
Answer: Its Activity is “Active”.

Question: What about the Activity (Homo sapiens) of the same compound?
Answer: Its Activity is “Active”.

Question: What about the Activity (TIG-3 [6]) of the same compound?
Answer: Its Activity is “Active”.

Question: What about the Activity [7] of the same compound?
Answer: The Activity was “Not Active”.

Question: What about the Activity [8] of the same compound?
Answer: The Activity was “Active”.

Question: And the Activity (TIG-3 [9])?
Answer: Its Activity is “Dose-dependent effect”.

Question: And the Activity [10]?
Answer: The Activity was “Active”.

Question: And the Activity (TIG-3 [11])?
Answer: The Activity was “Non-Toxic”.

Question: What about the Activity (TIG-3 [12]) of the same compound?
Answer: The Activity was “Non-Toxic”.

Question: And the Activity [13]?
Answer: The Activity was “Active”.

Question: And the Activity (TIG-3 [14])?
Answer: Its Activity is “Non-Toxic”.

Question: What about the Activity (TIG-3 [15]) of the same compound?
Answer: The Activity was “Non-Toxic”.

Question: And the Activity (TIG-3 [16])?
Answer: The Activity was “Active”.

Question: What about the Activity (TIG-3 [17]) of the same compound?
Answer: The Activity was “Dose-dependent effect”.

Question: What about the Activity (TIG-3 [18]) of the same compound?
Answer: The Activity was “Non-Toxic”.

Question: What about the Activity (TIG-3 [19]) of the same compound?
Answer: The Activity was “Active”.
